Source: ChEMBL document CHEMBL1148966, “Cytotoxic steroidal saponins from Polygonatum zanlanscianense” (J Nat Prod, 2004)
Converted amounts (≈) assume the structure as drawn.

System: HeLa
Experiment: Cytotoxicity against human HeLa cells after 72 hrs by MTT assay
Type: functional, cell-based
Summary of the method: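 HeLa cells in 96-well microplates; viability by MTT colorimetric assay, optical density read at 570 nm on a plate reader; IC50 reported in µg/mL. Cisplatin run as positive control.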

SMILES | IC50
C[C@H]1O[C@@H](O[C@H]2CC[C@@]3(C)C(=CC[C@H]4[C@@H]5C[C@@H]6O[C@]7(CC[C@@H](CO[C@@H]8O[C@H](CO)[C@@H](O)[C@H](O)[C@H]8O)CO7)[C@@H](C)[C@@H]6[C@@]5(C)C(=O)C[C@@H]43)C2)[C@H](O)[C@@H](O)[C@H]1O[C@@H]1O[C@H](CO)[C@@H](O)[C@H](O)[C@H]1O [POLYGONATOSIDE A] | 5.06 µg/mL (≈ 5.53 µM)
C[C@@H]1CC[C@@]2(OC1)O[C@H]1C[C@H]3[C@@H]4CC=C5C[C@@H](O[C@@H]6O[C@H](CO)[C@@H](O[C@@H]7OC[C@@H](O)[C@@H](O[C@@H]8O[C@@H](C)[C@H](O[C@@H]9O[C@@H](C)[C@H](O)[C@@H](O)[C@H]9O)[C@@H](O)[C@H]8O)[C@@H]7O)[C@H](O)[C@H]6O[C@@H]6O[C@@H](C)[C@H](O)[C@@H](O)[C@H]6O)CC[C@]5(C)[C@H]4CC[C@]3(C)[C@H]1[C@@H]2C [PARISSAPONIN PB] | 3.14 µg/mL (≈ 2.74 µM)
C[C@@H]1CC[C@@]2(OC1)O[C@H]1C[C@H]3[C@@H]4CC=C5C[C@@H](O[C@@H]6O[C@H](CO)[C@@H](O)[C@H](O)[C@H]6O[C@@H]6O[C@@H](C)[C@H](O)[C@@H](O)[C@H]6O)CC[C@]5(C)[C@H]4CC[C@]3(C)[C@H]1[C@@H]2C [OPHIOPOGONIN C] | 6.23 µg/mL (≈ 8.62 µM)
C[C@@H]1CC[C@@]2(OC1)O[C@H]1C[C@H]3[C@@H]4CC=C5C[C@@H](O[C@@H]6O[C@H](CO)[C@@H](O)[C@H](O[C@@H]7O[C@H](CO)[C@@H](O)[C@H](O)[C@H]7O)[C@H]6O[C@@H]6O[C@@H](C)[C@H](O)[C@@H](O)[C@H]6O)CC[C@]5(C)[C@H]4CC[C@]3(C)[C@H]1[C@@H]2C [GRACILLIN] | 12.7 µg/mL (≈ 14.4 µM)
CC1=CC(=O)CC(C)(C)[C@H]1CC[C@@H](C)O[C@@H]1O[C@H](CO[C@@H]2O[C@H](CO)[C@@H](O)[C@H](O)[C@H]2O)[C@@H](O)[C@H](O)[C@H]1O | 20.1 µg/mL (≈ 37.5 µM)
C[C@H]1O[C@@H](O[C@H]2CC[C@@]3(C)C(=CC[C@H]4[C@@H]5C[C@@H]6O[C@@]7(OC[C@H](CO)C[C@@H]7O)[C@@H](C)[C@@H]6[C@@]5(C)C(=O)C[C@@H]43)C2)[C@H](O)[C@@H](O)[C@H]1O[C@@H]1O[C@H](CO)[C@@H](O)[C@H](O)[C@H]1O [POLYGONATOSIDE C] | 7.45 µg/mL (≈ 9.69 µM)
C[C@@H]1CC[C@@]2(OC1)O[C@H]1C[C@H]3[C@@H]4CC=C5C[C@@H](O[C@@H]6O[C@H](CO)[C@@H](O[C@@H]7OC[C@@H](O)[C@@H](O)[C@@H]7O)[C@H](O)[C@H]6O[C@@H]6O[C@@H](C)[C@H](O)[C@@H](O)[C@H]6O)CC[C@]5(C)[C@H]4CC[C@]3(C)[C@H]1[C@@H]2C | 14.6 µg/mL (≈ 17 µM)
C[C@@H]1O[C@@H](O[C@H]2[C@H](O[C@H]3CC[C@@]4(C)C(=CC[C@H]5[C@@H]6C[C@@H]7O[C@]8(CC[C@@H](CO)CO8)[C@@H](C)[C@@H]7[C@@]6(C)CC[C@@H]54)C3)O[C@H](CO)[C@@H](O[C@@H]3O[C@@H](C)[C@H](O)[C@@H](O)[C@H]3O)[C@@H]2O)[C@H](O)[C@H](O)[C@H]1O | 3.62 µg/mL (≈ 4.09 µM)
C[C@H]1[C@H]2[C@H](C[C@H]3[C@@H]4CC=C5C[C@@H](O[C@@H]6O[C@H](CO)[C@H](O[C@@H]7O[C@H](CO)[C@@H](O)[C@H](O)[C@H]7O)[C@H](O)[C@H]6O)CC[C@]5(C)[C@H]4CC(=O)[C@]23C)O[C@]12CC[C@@H](CO[C@@H]1O[C@H](CO)[C@@H](O)[C@H](O)[C@H]1O)CO2 | 5.13 µg/mL (≈ 5.51 µM)
C[C@H]1[C@H]2[C@H](C[C@H]3[C@@H]4CC=C5C[C@@H](O[C@@H]6O[C@H](CO)[C@H](O[C@@H]7O[C@H](CO)[C@@H](O)[C@H](O)[C@H]7O[C@@H]7O[C@H](CO)[C@@H](O)[C@H](O)[C@H]7O)[C@H](O)[C@H]6O)CC[C@]5(C)[C@H]4CC[C@]23C)O[C@]12CC[C@@H](CO)CO2 | 5.24 µg/mL (≈ 5.71 µM)
C[C@@H]1O[C@@H](O[C@H]2[C@H](O)[C@@H](O)[C@H](O[C@H]3CC[C@@]4(C)C(=CC[C@H]5[C@@H]6C[C@@H]7O[C@]8(CC[C@@H](CO[C@@H]9O[C@H](CO)[C@@H](O)[C@H](O)[C@H]9O)CO8)[C@@H](C)[C@@H]7[C@@]6(C)CC[C@@H]54)C3)O[C@@H]2CO)[C@H](O)[C@H](O)[C@H]1O [POLYGONATOSIDE D] | 5.83 µg/mL (≈ 6.47 µM)
